Experimental data taken from ChEMBL document CHEMBL4007456, “Heterocyclyl Tetracyclines. 1. 7-Trifluoromethyl-8-Pyrrolidinyltetracyclines: Potent, Broad Spectrum Antibacterial Agents with Enhanced Activity against Pseudomonas aeruginosa” (2017).
In brackets after ≈: the same amount, converted by molar mass.

Assays:
Type in all cases: functional
[1] = test system: Pseudomonas aeruginosa; test: Antibacterial activity against Pseudomonas aeruginosa PA1145 in BALB/c mouse model of lung infection assessed as reduction in log10CFU per gram of lung at 40 mg/kg, iv bid administered 2 to 12 hrs of post-infection measured after 24 hrs relative to untreated control
How it was run: (§1)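 Female BALB/c mice, 18 to 20 g, infected intranasally under light anesthesia with ~ 2 x 10^7 CFU/mouse of P. aeruginosa PA1145 (cystic fibrosis isolate) in 0.05 mL. Treatment at 2 and 12 h post-infection, IV, or intranasally for tobramycin; n = 6 per group. Lungs harvested 24 h after treatment began, homogenized, plated on MacConkey medium, incubated overnight at 37 °C in 5% CO2. CFU per gram lung compared with T = 24 h untreated control.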

[2] = test system: Pseudomonas aeruginosa; test: Antibacterial activity against Pseudomonas aeruginosa PA1145 in BALB/c mouse model of lung infection administered as iv bid for 2 to 12 hrs of post-infection measured after 24 hrs
How it was run: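 Female BALB/c mice (18–20 g) infected intranasally with ~2 x 10^7 CFU/mouse P. aeruginosa PA1145 (cystic fibrosis isolate) under light anesthesia. Dosing at 2 and 12 h post-infection, IV (compound, tigecycline, amikacin) or intranasal (tobramycin); n = 6 per group. Lungs harvested 24 h after treatment start, homogenized, plated on MacConkey agar, 37 °C overnight; CFU/g lung; Mann-Whitney vs T = 0 h or 24 h controls.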

[3] = test system: Klebsiella pneumoniae; test: Antibacterial activity against gram-negative Klebsiella pneumoniae KP153 harboring tet(A) by CLSI method
How it was run: (§2)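 CLSI broth microdilution MIC in fresh cation-adjusted Mueller Hinton broth, supplemented with defibrinated horse blood where appropriate. Compounds serially diluted in sterile deionized water. Runs accepted when comparator antibiotics against ATCC quality-control strains fell within recommended ranges.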

[4] = test system: Stenotrophomonas maltophilia; test: Antibacterial activity against gram-negative Stenotrophomonas maltophilia SM256 by CLSI method
How it was run: (§3)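 Broth microdilution MIC per CLSI in cation-adjusted Mueller Hinton broth, prepared fresh and held at 4 °C. Defibrinated horse blood added where appropriate. Compounds serially diluted in sterile deionized water. Strains from ATCC unless otherwise noted. Runs accepted when comparator antibiotics fell within QC ranges for ATCC quality control strains.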

[5] = test system: Enterococcus faecalis; test: Antibacterial activity against gram-positive Enterococcus faecalis EF159 harboring tet(M) by CLSI method; how it was run: as §2
[6] = test system: Klebsiella pneumoniae; test: Antibacterial activity against gram-negative Klebsiella pneumoniae KP194 by CLSI method; how it was run: as §3
[7] = test system: Proteus mirabilis; test: Antibacterial activity against gram-negative Proteus mirabilis PM122 by CLSI method
How it was run: (§4)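 Defibrinated horse blood added where appropriate. Compounds serially diluted in sterile deionized water. Strains from ATCC unless otherwise noted. Runs accepted when comparator antibiotics fell within QC ranges for ATCC quality control strains.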

[8] = test system: Streptococcus pneumoniae; test: Antibacterial activity against gram-positive Streptococcus pneumoniae SP160 harboring tet(M) by CLSI method; how it was run: as §2
[9] = test system: Acinetobacter baumannii; test: Antibacterial activity against gram-negative Acinetobacter baumannii AB250 by CLSI method; how it was run: as §3
[10] = test system: Burkholderia cenocepacia; test: Antibacterial activity against gram-negative Burkholderia cenocepacia BC240 by CLSI method; how it was run: as §4
[11] = test system: Staphylococcus aureus; test: Antibacterial activity against gram-positive Staphylococcus aureus SA161 harboring tet(M) by CLSI method; how it was run: as §2
[12] = test system: Streptococcus pneumoniae; test: Antibacterial activity against gram-positive Streptococcus pneumoniae SP193 by CLSI method; how it was run: as §3
[13] = test system: Staphylococcus aureus; test: Antibacterial activity against gram-positive Staphylococcus aureus SA101 by CLSI method; how it was run: as §3
[14] = test system: Escherichia coli; test: Antibacterial activity against gram-negative Escherichia coli EC107 by CLSI method; how it was run: as §3
[15] = test system: Staphylococcus aureus; test: Antibacterial activity against gram-positive Staphylococcus aureus SA158 harboring tet(K) by CLSI method; how it was run: as §2
[16] = test system: Pseudomonas aeruginosa; test: Antibacterial activity against gram-negative Pseudomonas aeruginosa PA169 by CLSI method; how it was run: as §4
[17] = test system: Escherichia coli; test: Antibacterial activity against gram-negative Escherichia coli EC155 harboring tet(A) by CLSI method; how it was run: as §2
[18] = test system: Klebsiella pneumoniae; test: Antibacterial activity against gram-negative Klebsiella pneumoniae KP457 harboring blacTX-M-15 extended spectrum beta-lactamase gene by CLSI method; how it was run: as §2
[19] = test system: Pseudomonas aeruginosa; test: Antibacterial activity against Pseudomonas aeruginosa PA694 in CD-1 mouse model of thigh infection administered as iv bid for 2 to 12 hrs of post-infection measured after 24 hrs
How it was run: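 Female specific-pathogen-free CD-1 mice (22 ± 2 g), groups of 5, inoculated intramuscularly into right thigh with 3-5 x 10^6 CFU/mouse P. aeruginosa PA694 (UTI isolate). IV dosing at 5, 15 and 40 mg/kg at 2 and 12 h post-infection. Thigh muscle harvested at 24 h, homogenized in PBS pH 7.4, plated on Brain Heart Infusion agar + 0.5% charcoal; CFU/g thigh vs untreated controls; Mann-Whitney.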

[20] = test system: Pseudomonas aeruginosa; test: Antibacterial activity against Pseudomonas aeruginosa PA694 in CD-1 mouse model of thigh infection assessed as reduction in log10CFU per gram of thigh at 40 mg/kg, iv bid administered 2 to 12 hrs of post-infection measured after 24 hrs relative to untreated control
How it was run: (§5)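 Groups of 5 female specific-pathogen-free CD-1 mice, 22 ± 2 g. Right thigh inoculated intramuscularly with 3-5 x 10^6 CFU/mouse of P. aeruginosa PA694 (UTI isolate). Dosed IV at 5, 15 or 40 mg/kg at 2 and 12 h post-infection. Thigh muscle harvested at 24 h post-infection, homogenized in PBS (pH 7.4), plated on Brain Heart Infusion agar + 0.5% charcoal. Log10 CFU per gram thigh compared with 24 h untreated control.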

[21] = test system: Pseudomonas aeruginosa; test: Antibacterial activity against Pseudomonas aeruginosa PA1145 in BALB/c mouse model of lung infection assessed as reduction in log10CFU per gram of lung at 15 mg/kg, iv bid administered 2 to 12 hrs of post-infection measured after 24 hrs relative to untreated control; how it was run: as §1
[22] = test system: Pseudomonas aeruginosa; test: Antibacterial activity against gram-negative Pseudomonas aeruginosa PA555 by CLSI method; how it was run: as §3
[23] = test system: Enterococcus faecalis; test: Antibacterial activity against gram-positive Enterococcus faecalis EFs327 harboring tet(M) by CLSI method; how it was run: as §2
[24] = test system: Pseudomonas aeruginosa; test: Antibacterial activity against Pseudomonas aeruginosa PA1145 in BALB/c mouse model of lung infection assessed as reduction in log10CFU per gram of lung at 5 mg/kg, iv bid administered 2 to 12 hrs of post-infection measured after 24 hrs relative to untreated control; how it was run: as §1
[25] = test system: Pseudomonas aeruginosa; test: Antibacterial activity against Pseudomonas aeruginosa PA694 in CD-1 mouse model of thigh infection assessed as reduction in log10CFU per gram of thigh administered intranasally as bid for 2 to 12 hrs of post-infection measured after 24 hrs
[26] = test system: Proteus mirabilis; test: Antibacterial activity against gram-negative Proteus mirabilis PM385 by CLSI method; how it was run: as §3
[27] = test system: Enterococcus faecium; test: Antibacterial activity against gram-positive Enterococcus faecium EFm404 harboring tet(M) by CLSI method; how it was run: as §2
[28] = test system: Pseudomonas aeruginosa; test: Antibacterial activity against Pseudomonas aeruginosa PA694 in CD-1 mouse model of thigh infection assessed as reduction in log10CFU per gram of thigh at 5 mg/kg, iv bid administered 2 to 12 hrs of post-infection measured after 24 hrs relative to untreated control; how it was run: as §5
[29] = test system: Enterobacter cloacae; test: Antibacterial activity against gram-negative Enterobacter cloacae EC1603 harboring tet(A) by CLSI method; how it was run: as §2
[30] = test system: Pseudomonas aeruginosa; test: Antibacterial activity against Pseudomonas aeruginosa PA1145 in BALB/c mouse model of lung infection assessed as reduction in log10CFU per gram of lung compound administered intranasally as bid for 2 to 12 hrs of post-infection measured after 24 hrs; how it was run: as §1
[31] = test system: Pseudomonas aeruginosa; test: Antibacterial activity against Pseudomonas aeruginosa PA694 in CD-1 mouse model of thigh infection assessed as reduction in log10CFU per gram of thigh at 15 mg/kg, iv bid administered 2 to 12 hrs of post-infection measured after 24 hrs relative to untreated control; how it was run: as §5

| SMILES | Activity [1] | MIC [2] | MIC [3] | MIC [4] | MIC [5] | MIC [7] | MIC [8] | MIC [9] | MIC [10] | MIC [11] | MIC [12] | MIC [13] | MIC [14] | MIC [15] | MIC [16] | MIC [17] | MIC [19] | Activity [20] | Activity [28] | Activity [31] | further results |
| --- | --- | --- | --- | --- | --- | --- | --- | --- | --- | --- | --- | --- | --- | --- | --- | --- | --- | --- | --- | --- | --- |
| NCC[C@H](O)C(=O)N[C@@H]1C[C@H](N)[C@@H](O[C@H]2O[C@H](CN)[C@@H](O)[C@H](O)[C@H]2O)[C@H](O)[C@H]1O[C@H]1O[C@H](CO)[C@@H](O)[C@H](N)[C@H]1O [AMIKACIN] | 3.6 deltalog10CFU | 4 µg/mL (≈ 6.83 µM) | – | – | – | – | – | – | – | – | – | – | – | – | – | – | – | – | – | – | – |
| CN1CCCCC1c1cc(O)c2c(c1Cl)C[C@H]1C[C@H]3[C@H](N(C)C)C(O)=C(C(N)=O)C(=O)[C@@]3(O)C(O)=C1C2=O (stereo not given in full) | – | – | 1 µg/mL (≈ 1.83 µM) | 1 µg/mL (≈ 1.83 µM) | 2 µg/mL (≈ 3.66 µM) | 1 µg/mL (≈ 1.83 µM) | 0.25 µg/mL (≈ 0.458 µM) | 2 µg/mL (≈ 3.66 µM) | 8 µg/mL (≈ 14.7 µM) | 4 µg/mL (≈ 7.33 µM) | ≤ 0.0156 µg/mL | 0.25 µg/mL (≈ 0.458 µM) | 0.125 µg/mL (≈ 0.229 µM) | 0.0313 µg/mL (≈ 0.0573 µM) | 32 µg/mL (≈ 58.6 µM) | 1 µg/mL (≈ 1.83 µM) | – | – | – | – | MIC [6]: 16 µg/mL (≈ 29.3 µM) |
| CN(C)[C@@H]1C(O)=C(C(N)=O)C(=O)[C@@]2(O)C(O)=C3C(=O)c4c(O)cc(-c5cccnc5)c(Cl)c4C[C@H]3C[C@@H]12 | – | – | > 32 µg/mL | 2 µg/mL (≈ 3.8 µM) | 1 µg/mL (≈ 1.9 µM) | 16 µg/mL (≈ 30.4 µM) | 8 µg/mL (≈ 15.2 µM) | > 32 µg/mL | 8 µg/mL (≈ 15.2 µM) | 1 µg/mL (≈ 1.9 µM) | 0.25 µg/mL (≈ 0.475 µM) | 0.125 µg/mL (≈ 0.238 µM) | 2 µg/mL (≈ 3.8 µM) | 0.125 µg/mL (≈ 0.238 µM) | > 32 µg/mL | > 32 µg/mL | – | – | – | – | – |
| CN(C)[C@@H]1C(O)=C(C(N)=O)C(=O)[C@@]2(O)C(O)=C3C(=O)c4c(O)cc([C@@H]5CCCN5)c(C(F)(F)F)c4C[C@H]3C[C@@H]12 | 3.7 deltalog10CFU | 2 µg/mL (≈ 3.63 µM) | – | 1 µg/mL (≈ 1.81 µM) | – | – | ≤ 0.0156 µg/mL | 2 µg/mL (≈ 3.63 µM) | 8 µg/mL (≈ 14.5 µM) | 4 µg/mL (≈ 7.25 µM) | – | 0.0625 µg/mL (≈ 0.113 µM) | ≤ 0.0156 µg/mL | ≤ 0.0156 µg/mL | – | 2 µg/mL (≈ 3.63 µM) | 4 µg/mL (≈ 7.25 µM) | 1.9 deltalog10CFU | 0.4 deltalog10CFU | 0.9 deltalog10CFU | MIC [18]: 0.125 µg/mL (≈ 0.227 µM); Activity [21]: 2.3 deltalog10CFU; MIC [22]: 4 µg/mL (≈ 7.25 µM); MIC [23]: 1 µg/mL (≈ 1.81 µM); Activity [24]: 1.7 deltalog10CFU; Activity [25]: Dose-dependent effect; MIC [26]: 0.5 µg/mL (≈ 0.907 µM); MIC [27]: 0.25 µg/mL (≈ 0.453 µM); MIC [29]: 8 µg/mL (≈ 14.5 µM); Activity [30]: Dose-dependent effect |
| C[C@@H](O)[C@H]1C(=O)N2C(C(=O)O)=C(S[C@@H]3CN[C@H](C(=O)N(C)C)C3)[C@H](C)[C@H]12 [MEROPENEM] | – | – | – | – | – | – | – | – | – | – | – | – | – | – | – | – | 0.125 µg/mL (≈ 0.326 µM) | 4.9 deltalog10CFU | 2.9 deltalog10CFU | 4.2 deltalog10CFU | – |
